Tests used:
Type in all cases: functional
IGROV-1 = experiment: Anticancer activity against human IGROV1 cells after 48 hrs by sulforhodamine B assay; conditions: IGROV-1, 48 h
Procedure, shortened: (§1)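 NCI 60-cell-line screen. Cells grown in RPMI 1640 with 5% FBS and 2 mM L-glutamine, plated at 5000–40,000 cells/well, and preincubated 24 h at 37 °C under 5% CO2. Compounds were taken from DMSO stocks and tested at five final concentrations, 10^-4 to 10^-8 M, for 48 h. Cells were TCA-fixed, stained with 0.4% SRB, and read at 515 nm. GI50, TGI and LC50 were derived as log molar values.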

RXF 393 = experiment: Anticancer activity against human RXF393 cells after 48 hrs by sulforhodamine B assay; conditions: RXF 393, 48 h; procedure, shortened: as §1
[1] = Anticancer activity against human Hs 578T cells after 48 hrs by sulforhodamine B assay; procedure, shortened: as §1
MOLT-4 = experiment: Anticancer activity against human MOLT4 cells after 48 hrs by sulforhodamine B assay; conditions: MOLT-4, 48 h; procedure, shortened: as §1
CAKI-1 = experiment: Anticancer activity against human Caki1 cells after 48 hrs by sulforhodamine B assay; conditions: CAKI-1, 48 h; procedure, shortened: as §1
BT-549 = experiment: Anticancer activity against human BT549 cells after 48 hrs by sulforhodamine B assay; conditions: BT-549, 48 h; procedure, shortened: as §1
SK-MEL-5 = experiment: Anticancer activity against human SK-MEL-5 cells after 48 hrs by sulforhodamine B assay; conditions: SK-MEL-5, 48 h; procedure, shortened: as §1
MDA-MB-231 = experiment: Anticancer activity against human MDA-MB-231 cells after 48 hrs by sulforhodamine B assay; conditions: MDA-MB-231, 48 h; procedure, shortened: as §1
SF-295 = experiment: Anticancer activity against human SF295 cells after 48 hrs by sulforhodamine B assay; conditions: SF-295, 48 h; procedure, shortened: as §1
LOX IMVI = experiment: Anticancer activity against human LOXIMVI cells after 48 hrs by sulforhodamine B assay; procedure, shortened: as §1
MDA-N = experiment: Anticancer activity against human MDA-N cells after 48 hrs by sulforhodamine B assay; procedure, shortened: as §1
SK-MEL-2 = experiment: Anticancer activity against human SK-MEL-2 cells after 48 hrs by sulforhodamine B assay; conditions: SK-MEL-2, 48 h; procedure, shortened: as §1
A549 = experiment: Anticancer activity against human A549 cells after 48 hrs by sulforhodamine B assay; conditions: A549, 48 h; procedure, shortened: as §1
SK-MEL-28 = experiment: Anticancer activity against human SK-MEL-28 cells after 48 hrs by sulforhodamine B assay; conditions: SK-MEL-28, 48 h; procedure, shortened: as §1
OVCAR-4 = experiment: Anticancer activity against human OVCAR4 cells after 48 hrs by sulforhodamine B assay; conditions: OVCAR-4, 48 h; procedure, shortened: as §1
UACC-62 = experiment: Anticancer activity against human UACC62 cells after 48 hrs by sulforhodamine B assay; conditions: UACC-62, 48 h
Procedure, shortened: (§2)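 NCI 60-cell-line panel; cells grown in RPMI 1640 with 5% FBS and 2 mM L-glutamine, plated at 5000–40,000 cells/well and preincubated 24 h at 37 °C, 5% CO2. Compounds came from DMSO stocks diluted in medium with gentamicin and were tested at five final concentrations, 10^-4 to 10^-8 M, for 48 h. Cells were fixed with TCA, stained with SRB and read at 515 nm. GI50, TGI and LC50 were derived as log molar values.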

SNB-75 = experiment: Anticancer activity against human SNB75 cells after 48 hrs by sulforhodamine B assay; conditions: SNB-75, 48 h; procedure, shortened: as §2
K562 = experiment: Anticancer activity against human K562 cells after 48 hrs by sulforhodamine B assay; conditions: K562, 48 h; procedure, shortened: as §1
786-0 = experiment: Anticancer activity against human 786-0 cells after 48 hrs by sulforhodamine B assay; conditions: 786-0, 48 h; procedure, shortened: as §1
HCC 2998 = experiment: Anticancer activity against human HCC2998 cells after 48 hrs by sulforhodamine B assay; conditions: HCC 2998, 48 h; procedure, shortened: as §1
HCT-15 = experiment: Anticancer activity against human HCT15 cells after 48 hrs by sulforhodamine B assay; conditions: HCT-15, 48 h; procedure, shortened: as §1
NCI-H322M = experiment: Anticancer activity against human NCI-H322M cells after 48 hrs by sulforhodamine B assay; procedure, shortened: as §1
EKVX = experiment: Anticancer activity against human EKVX cells after 48 hrs by sulforhodamine B assay; procedure, shortened: as §1
T47D = experiment: Anticancer activity against human T47D cells after 48 hrs by sulforhodamine B assay; procedure, shortened: as §2
SR = experiment: Anticancer activity against human SR cells after 48 hrs by sulforhodamine B assay; procedure, shortened: as §2
NCI/ADR-RES = experiment: Anticancer activity against human NCI/ADR-RES cells after 48 hrs by sulforhodamine B assay; procedure, shortened: as §1
ACHN = experiment: Anticancer activity against human ACHN cells after 48 hrs by sulforhodamine B assay; procedure, shortened: as §1
KM12 = experiment: Anticancer activity against human KM12 cells after 48 hrs by sulforhodamine B assay; conditions: KM12, 48 h; procedure, shortened: as §1
CCRF-CEM = experiment: Anticancer activity against human CCRF-CEM cells after 48 hrs by sulforhodamine B assay; procedure, shortened: as §1
UO-31 = experiment: Anticancer activity against human UO31 cells after 48 hrs by sulforhodamine B assay; conditions: UO-31, 48 h; procedure, shortened: as §2
PC-3 = experiment: Anticancer activity against human PC3 cells after 48 hrs by sulforhodamine B assay; conditions: PC-3, 48 h; procedure, shortened: as §1
SNB-19 = experiment: Anticancer activity against human SNB19 cells after 48 hrs by sulforhodamine B assay; conditions: SNB-19, 48 h; procedure, shortened: as §2
SN12C = experiment: Anticancer activity against human SN12C cells after 48 hrs by sulforhodamine B assay; procedure, shortened: as §2
NCI-H522 = experiment: Anticancer activity against human NCI-H522 cells after 48 hrs by sulforhodamine B assay; conditions: NCI-H522, 48 h; procedure, shortened: as §1
DU-145 = experiment: Anticancer activity against human DU145 cells after 48 hrs by sulforhodamine B assay; conditions: DU-145, 48 h; procedure, shortened: as §1
NCI-H226 = experiment: Anticancer activity against human NCI-H226 cells after 48 hrs by sulforhodamine B assay; conditions: NCI-H226, 48 h; procedure, shortened: as §1
NCI-H460 = experiment: Anticancer activity against human NCI-H460 cells after 48 hrs by sulforhodamine B assay; conditions: NCI-H460, 48 h; procedure, shortened: as §1
OVCAR-8 = experiment: Anticancer activity against human OVCAR8 cells after 48 hrs by sulforhodamine B assay; conditions: OVCAR-8, 48 h; procedure, shortened: as §1
TK-10 = experiment: Anticancer activity against human TK10 cells after 48 hrs by sulforhodamine B assay; conditions: TK-10, 48 h; procedure, shortened: as §2
SW-620 = experiment: Anticancer activity against human SW620 cells after 48 hrs by sulforhodamine B assay; conditions: SW-620, 48 h; procedure, shortened: as §2
MCF7 = experiment: Anticancer activity against human MCF7 cells after 48 hrs by sulforhodamine B assay; conditions: MCF7, 48 h; procedure, shortened: as §1
SK-OV-3 = experiment: Anticancer activity against human SKOV3 cells after 48 hrs by sulforhodamine B assay; conditions: SK-OV-3, 48 h; procedure, shortened: as §1
A498 = experiment: Anticancer activity against human A498 cells after 48 hrs by sulforhodamine B assay; conditions: A498, 48 h; procedure, shortened: as §1
M14 = experiment: Anticancer activity against human M14 cells after 48 hrs by sulforhodamine B assay; conditions: M14, 48 h; procedure, shortened: as §1
SF-539 = experiment: Anticancer activity against human SF539 cells after 48 hrs by sulforhodamine B assay; conditions: SF-539, 48 h; procedure, shortened: as §1

CCC(NC(=O)Nc1nc2ccccc2s1)(C(F)(F)F)C(F)(F)F
GI50 (IGROV-1): 17 µM
GI50 (RXF 393): 17.4 µM
GI50 [1]: 21.4 µM
GI50 (MOLT-4): 29.5 µM
GI50 (CAKI-1): 19.1 µM
GI50 (BT-549): 18.2 µM
GI50 (SK-MEL-5): 17.8 µM
GI50 (MDA-MB-231): 16.2 µM
GI50 (SF-295): 17 µM
GI50 (LOX IMVI): 18.2 µM
GI50 (MDA-N): 18.6 µM
GI50 (SK-MEL-2): 15.8 µM
GI50 (A549): 15.8 µM
GI50 (SK-MEL-28): 17.8 µM
GI50 (OVCAR-4): 18.6 µM
GI50 (UACC-62): 15.5 µM
GI50 (SNB-75): 1.45 µM
GI50 (K562): 23.4 µM
GI50 (786-0): 20 µM
GI50 (HCC 2998): 19.1 µM
GI50 (HCT-15): 17.8 µM
GI50 (NCI-H322M): 25.7 µM
GI50 (EKVX): 17 µM
GI50 (T47D): 15.5 µM
GI50 (SR): 17 µM
GI50 (NCI/ADR-RES): 19.5 µM
GI50 (ACHN): 18.2 µM
GI50 (KM12): 20.4 µM
GI50 (CCRF-CEM): 23.4 µM
GI50 (UO-31): 4.68 µM
GI50 (PC-3): 18.2 µM
GI50 (SNB-19): 20.9 µM
GI50 (SN12C): 16.2 µM
GI50 (NCI-H522): 17 µM
GI50 (DU-145): 18.6 µM
GI50 (NCI-H226): 15.8 µM
GI50 (NCI-H460): 21.4 µM
GI50 (OVCAR-8): 18.2 µM
GI50 (TK-10): 21.9 µM
GI50 (SW-620): 20.9 µM
GI50 (MCF7): 15.8 µM
GI50 (SK-OV-3): 17.8 µM
GI50 (A498): 13.5 µM
GI50 (M14): 18.6 µM
GI50 (SF-539): 18.2 µM

CNC(=O)Nc1ccccc1
GI50 (IGROV-1): 100 µM
GI50 (RXF 393): 100 µM
GI50 [1]: 100 µM
GI50 (MOLT-4): 100 µM
GI50 (CAKI-1): 100 µM
GI50 (BT-549): 100 µM
GI50 (SK-MEL-5): 100 µM
GI50 (MDA-MB-231): 100 µM
GI50 (SF-295): 100 µM
GI50 (LOX IMVI): 100 µM
GI50 (MDA-N): 100 µM
GI50 (SK-MEL-2): 100 µM
GI50 (A549): 100 µM
GI50 (SK-MEL-28): 100 µM
GI50 (OVCAR-4): 100 µM
GI50 (UACC-62): 100 µM
GI50 (SNB-75): 74.1 µM
GI50 (K562): 100 µM
GI50 (786-0): 100 µM
GI50 (HCC 2998): 100 µM
GI50 (HCT-15): 100 µM
GI50 (NCI-H322M): 100 µM
GI50 (EKVX): 100 µM
GI50 (T47D): 100 µM
GI50 (SR): 100 µM
GI50 (NCI/ADR-RES): 100 µM
GI50 (ACHN): 100 µM
GI50 (KM12): 100 µM
GI50 (CCRF-CEM): 100 µM
GI50 (UO-31): 100 µM
GI50 (PC-3): 100 µM
GI50 (SNB-19): 100 µM
GI50 (SN12C): 100 µM
GI50 (NCI-H522): 100 µM
GI50 (DU-145): 100 µM
GI50 (NCI-H226): 100 µM
GI50 (NCI-H460): 100 µM
GI50 (OVCAR-8): 100 µM
GI50 (TK-10): 100 µM
GI50 (SW-620): 100 µM
GI50 (MCF7): 100 µM
GI50 (SK-OV-3): 100 µM
GI50 (A498): 100 µM
GI50 (M14): 100 µM
GI50 (SF-539): 100 µM

CC(NC(=O)Nc1nc2ccccc2s1)(C(F)(F)F)C(F)(F)F
GI50 (IGROV-1): 41.7 µM
GI50 (RXF 393): 64.6 µM
GI50 [1]: 18.6 µM
GI50 (MOLT-4): 18.2 µM
GI50 (CAKI-1): 38.9 µM
GI50 (BT-549): > 100 µM
GI50 (SK-MEL-5): 49 µM
GI50 (MDA-MB-231): 34.7 µM
GI50 (SF-295): 60.3 µM
GI50 (LOX IMVI): 36.3 µM
GI50 (MDA-N): 97.7 µM
GI50 (SK-MEL-2): 30.2 µM
GI50 (A549): 16.2 µM
GI50 (SK-MEL-28): 72.4 µM
GI50 (OVCAR-4): 21.9 µM
GI50 (UACC-62): > 100 µM
GI50 (SNB-75): 7.59 µM
GI50 (K562): 17 µM
GI50 (786-0): 20.4 µM
GI50 (HCC 2998): 38.9 µM
GI50 (HCT-15): > 100 µM
GI50 (NCI-H322M): 26.9 µM
GI50 (EKVX): 74.1 µM
GI50 (T47D): 38 µM
GI50 (SR): 3.63 µM
GI50 (NCI/ADR-RES): > 100 µM
GI50 (ACHN): 28.8 µM
GI50 (KM12): 46.8 µM
GI50 (CCRF-CEM): 27.5 µM
GI50 (UO-31): 2.19 µM
GI50 (PC-3): 34.7 µM
GI50 (SNB-19): 24.5 µM
GI50 (SN12C): 25.7 µM
GI50 (NCI-H522): 24.5 µM
GI50 (DU-145): 91.2 µM
GI50 (NCI-H226): 38.9 µM
GI50 (NCI-H460): 24.5 µM
GI50 (OVCAR-8): 52.5 µM
GI50 (TK-10): 49 µM
GI50 (SW-620): 45.7 µM
GI50 (MCF7): 38 µM
GI50 (SK-OV-3): 52.5 µM
GI50 (A498): > 100 µM
GI50 (M14): 37.2 µM
GI50 (SF-539): 24.5 µM
